# Calls of active or inactive are those of the source. Unless noted, the calls are words filed in the database; no cut-off is given here.
# Experiments:
# [1] = Inhibition of quorum sensing system in Pseudomonas aeruginosa PAO1 MH602 harboring lasB promoter fused with GFP-ASV assessed as reduction in GFP-ASV reporter protein expression at 3.2 uM measured every 30 mins relative to control
# How it was run: (§1)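 P. aeruginosa PAO1 carrying a PlasB::gfp(ASV) fusion plasmid, which makes its own AHL signals, incubated with compounds at 88.8, 29.6, 9.9, 3.3 or 1.0 μM. GFP fluorescence (RFU) read every half hour. Percent QS inhibition is the percent RFU difference between sample and untreated control, taken at the time point when control fluorescence peaks.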
# [2] = Inhibition of quorum sensing system in Pseudomonas aeruginosa PAO1 MH602 harboring lasB promoter fused with GFP-ASV assessed as reduction in GFP-ASV reporter protein expression at 29 uM measured every 30 mins relative to control; how it was run: as §1
# [3] = Inhibition of quorum sensing system in Pseudomonas aeruginosa PAO1 MH602 harboring lasB promoter fused with GFP-ASV assessed as reduction in GFP-ASV reporter protein expression at 266 uM measured every 30 mins relative to control
# [4] = system: Pseudomonas aeruginosa; experiment: Antibacterial activity against Pseudomonas aeruginosa assessed as growth inhibition at 500 uM after 2 hrs by GFP reporter gene assay; format: organism-based; settings: in vivo
# [5] = Inhibition of quorum sensing system in Pseudomonas aeruginosa PAO1 MH602 harboring lasB promoter fused with GFP-ASV assessed as reduction in GFP-ASV reporter protein expression measured every 30 mins; how it was run: as §1
# [6] = Induction of nitric oxide release in PBS buffer supplemented with L-cysteine, xanthine, xanthine oxidase assessed as nitrite release at 250 to 500 uM after 1 hr by Griess assay; format: physicochemical
# How it was run: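 Total NO release was quantified as nitrite with Griess reagent, which detects nitrite at ≥1 μM. Because of that limit, compounds were added at 250 μM and 500 μM.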
# [7] = Inhibition of quorum sensing system in Pseudomonas aeruginosa PAO1 MH602 harboring lasB promoter fused with GFP-ASV assessed as reduction in GFP-ASV reporter protein expression at 9.8 uM measured every 30 mins relative to control; how it was run: as §1
# [8] = system: Pseudomonas aeruginosa; experiment: Induction of nitric oxide-dependent nirS gene expression in Pseudomonas aeruginosa at 500 uM incubated for 2 hrs under dark condition by GFP reporter gene assay relative to untreated control; format: functional
# [9] = system: Pseudomonas aeruginosa; experiment: Antibacterial activity against Pseudomonas aeruginosa PAO1 MH602 harboring lasB promoter fused with GFP-ASV assessed as growth inhibition at 88 uM measured every 30 mins by GFP-ASV reporter gene assay; format: organism-based; settings: for Activity: pseudomonas aeruginosa, in vivo, 0.5 h, 88 µM
# How it was run: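 Cell growth of the PAO1 PlasB::gfp(ASV) reporter strain tracked as OD600 every half hour during compound incubation, alongside GFP readings. Growth is compared against the untreated control.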
# [10] = Inhibition of quorum sensing system in Pseudomonas aeruginosa PAO1 MH602 harboring lasB promoter fused with GFP-ASV assessed as reduction in GFP-ASV reporter protein expression at 88 uM measured every 30 mins relative to control; how it was run: as §1
# [11] = system: Pseudomonas aeruginosa; experiment: Antibacterial activity against Pseudomonas aeruginosa PAO1 assessed as inhibition of biofilm formation at 150 uM after 6 hrs by crystal violet staining assay relative to control; format: functional; settings: for inhibition at 150 µM: PAO1, 6 h
# [12] = system: Pseudomonas aeruginosa; experiment: Antibacterial activity against Pseudomonas aeruginosa PAO1 assessed as growth inhibition at 150 uM after 6 hrs; format: organism-based; settings: in vivo
# [13] = system: Pseudomonas aeruginosa; experiment: Antibacterial activity against Pseudomonas aeruginosa MH602 harboring lasB promoter fused with GFP-ASV assessed as growth inhibition at 266 uM measured every 30 mins by GFP-ASV reporter gene assay; format: organism-based; settings: MH602, 0.5 h, read-out: GI
Structure (SMILES),inhibition [1],inhibition [2],inhibition [3] [%],Activity [4],inhibition [5],Activity [6],inhibition [7],fold change (FC) [8],Activity [9],inhibition [10] [%],inhibition [11],Activity [8],Activity [12],inhibition at 150 µM [11] [%],inhibition at 266 µM [13] [%],"inhibition at 88 µM ([9]; Pseudomonas aeruginosa, PAO1 MH602, 0.5 h, read-out: GI) [%]"
CCCC(SC(=O)CCO[N+](=O)[O-])C1=CC(=C(Br)Br)OC1=O (configuration not stated),inactive,33.6%,72.3,Non-toxic,Dose-dependent effect,1 µM,inactive,2,Non-toxic,51.5,,,,,,
CCCCCC(OC(=O)CC(=O)N1CCN(/[N+]([O-])=N/OC)CC1)C1=CC(=C(Br)Br)OC1=O (configuration not stated),inactive,23.7%,62.9,,Dose-dependent effect,,9.5%,,Non-toxic,41.5,inactive,,,,,
CCCCC1=C(Br)/C(=C/Br)OC1=O,inactive,5.9%,75.8,,Dose-dependent effect,,inactive,,Non-toxic,39.9,,,,,,
CCCC(OC(=O)CCO[N+](=O)[O-])C1=CC(=C(Br)Br)OC1=O (configuration not stated),inactive,43.1%,80.6,Non-toxic,Dose-dependent effect,,12.5%,,Non-toxic,62.8,,inactive,,,,
CCCC(OC(=O)CO/N=[N+](\[O-])N1CCOCC1)C1=CC(=C(Br)Br)OC1=O (configuration not stated),inactive,15.9%,72.1,,Dose-dependent effect,,inactive,,Non-toxic,47.5,inactive,,,,,
CCCCCCC(O[N+](=O)[O-])C1=CC(=C(Br)Br)OC1=O (configuration not stated),inactive,9.5%,65.7,Non-toxic,Dose-dependent effect,,inactive,,Non-toxic,29.9,,inactive,,,,
CCCC(OC(=O)CCCCCO[N+](=O)[O-])C1=CC(=C(Br)Br)OC1=O (configuration not stated),inactive,7.9%,54.1,Non-toxic,Dose-dependent effect,,inactive,,Non-toxic,18.8,,inactive,,,,
CCCCCCCC(O[N+](=O)[O-])C1=CC(=C(Br)Br)OC1=O (configuration not stated),inactive,inactive,58.2,Non-toxic,Dose-dependent effect,Active,inactive,,Non-toxic,19.2,,inactive,,,,
CCCC(OC(=O)CO/N=[N+](\[O-])N(CC)CC)C1=CC(=C(Br)Br)OC1=O (configuration not stated),inactive,30%,74.8,,Dose-dependent effect,,6.2%,,Non-toxic,52,inactive,,,,,
CCCCCCCCCCCC(OC(=O)CCC(=O)N1CCN(/[N+]([O-])=N/OC)CC1)C1=CC(=C(Br)Br)OC1=O (configuration not stated),inactive,inactive,41.9,,Dose-dependent effect,,inactive,,Non-toxic,6,inactive,,,,,
CCCC(OC(=O)CCC(=O)N1CCN(/[N+]([O-])=N/OC)CC1)C1=CC(=C(Br)Br)OC1=O (configuration not stated),inactive,17.7%,65.4,,Dose-dependent effect,,4.6%,,Non-toxic,39.3,inactive,,,,,
CCCC(O[N+](=O)[O-])C1=CC(=C(Br)Br)OC1=O (configuration not stated),inactive,39.9%,91.1,Non-toxic,Dose-dependent effect,1 µM,22.4%,,Non-toxic,71.4,,inactive,Non-toxic,70,> 15,
CC(O[N+](=O)[O-])C1=CC(=C(Br)Br)OC1=O (configuration not stated),inactive,29%,94.3,Toxic,Dose-dependent effect,,inactive,,,70.4,Active,inactive,,,> 15,> 15
CCCC(OC(=O)CCCO[N+](=O)[O-])C1=CC(=C(Br)Br)OC1=O (configuration not stated),inactive,12.3%,55.8,Non-toxic,Dose-dependent effect,1 µM,8%,,Non-toxic,28.6,,inactive,,,,
CCCC(OC(=O)CCCCCCCO[N+](=O)[O-])C1=CC(=C(Br)Br)OC1=O (configuration not stated),inactive,inactive,40.6,Non-toxic,Dose-dependent effect,1 µM,inactive,,Non-toxic,12.9,,inactive,,,,
CCCC(OC(=O)CCCCCCCCCCO[N+](=O)[O-])C1=CC(=C(Br)Br)OC1=O (configuration not stated),inactive,6.2%,54.8,Non-toxic,Dose-dependent effect,Active,inactive,,Non-toxic,21.8,,inactive,,,,
CCCCCC(O[N+](=O)[O-])C1=CC(=C(Br)Br)OC1=O (configuration not stated),inactive,32.5%,73.1,Non-toxic,Dose-dependent effect,1 µM,inactive,,Non-toxic,56.4,,inactive,Non-toxic,70,,
CCCC(SC(=O)CCCCCO[N+](=O)[O-])C1=CC(=C(Br)Br)OC1=O (configuration not stated),inactive,inactive,47.8,,Dose-dependent effect,Active,inactive,,Non-toxic,10.1,,,,,,
CCCC(O)C1=CC(=C(Br)Br)OC1=O (configuration not stated),inactive,37%,85.8,,Dose-dependent effect,,16.7%,,Non-toxic,62.9,,,,,,
CCCC(S)C1=CC(=C(Br)Br)OC1=O (configuration not stated),inactive,4.3%,50.5,,Dose-dependent effect,,1.5%,,Non-toxic,17.9,,,,,,
CCCC(SC(=O)CCCO[N+](=O)[O-])C1=CC(=C(Br)Br)OC1=O (configuration not stated),inactive,inactive,54.2,Non-toxic,Dose-dependent effect,Active,inactive,,Non-toxic,13.8,,inactive,,,,
O=[N+]([O-])O[C@H]1CO[C@H]2[C@@H]1OC[C@H]2O[N+](=O)[O-] [ISOSORBIDE DINITRATE],,,,Non-toxic,,4 µM,,,,,,inactive,,,,
CCCCC1=CC(=C(Br)Br)OC1=O,inactive,17%,69.8,,Dose-dependent effect,,inactive,,Non-toxic,34.1,,,,,,

# Source: ChEMBL document CHEMBL3102710, “Design, synthesis, and evaluation of fimbrolide-nitric oxide donor hybrids as antimicrobial agents” (J Med Chem, 2013)
